# PMC5014782 (Diabetes Therapy, 2016)
# “Also recorded” adds a separate entry of the source. Where two headings read alike, the source gives them in different places. Marks after values point to notes of the source that are not given here.
# What was measured:
# [1] = tested on: patients with type 2 diabetes mellitus; test: Exposure–response analysis for efficacy; format: in vivo, human; conditions: for Target of the maximal response for FPG and HbA1c obtained: after 24 weeks
# In short: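 NONMEM population PK/PD turnover model fitted to 25,361 FPG and 22,012 HbA1c values from 4065 patients, placebo arms included, in three Phase II and four Phase III trials of ≥12 weeks. AUCss drives FPG elimination through a non-linear Emax term, and FPG changes drive HbA1c production. Steady-state baseline assumed. Covariates on Gmax include eGFR and baseline FPG. Precision checked by bootstrap.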
# [2] = tested on: patients with type 2 diabetes mellitus; format: in vivo, human; conditions: 24 weeks, median (2.5th, 97.5th percentile)
# [3] = Japanese patients with T2DM and renal impairment; subjects with renal impairment; cited from earlier work
# [4] = tested on: patients with type 2 diabetes mellitus; test: Exposure–response analysis for safety/tolerability; format: in vivo, human; conditions: empagliflozin therapy compared with placebo-treated patients; OR (95% CI)
# In short: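 Logistic regression (R glm, binomial, logit link) of dichotomous patient-level adverse-event endpoints, each counted as any event during study. Endpoints: confirmed hypoglycemia (plasma glucose <3.9 mM and/or assistance required), and UTI, genital infection and volume depletion defined by 73, 89 and 8 preferred terms. Covariates enter additively with steady-state AUC relative to reference. Odds ratios computed for empagliflozin treatment.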
# [5] = Population pharmacokinetic analysis; format: in vivo, human
# In short: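 NONMEM 7.2 two-compartment model with lagged first-order absorption (lag fixed at 0.5 h) and first-order elimination. Fitted to 12,503 plasma concentrations from 2761 patients given oral doses of 1–100 mg once daily in ten Phase I–III studies; placebo excluded and first-hour samples dropped. eGFR by the MDRD formula, with a reference patient at eGFR 100 mL/min/1.73 m2. Bootstrap precision check.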
# [6] = tested on: patients with type 2 diabetes mellitus; conditions: cited from earlier work; for Placebo-corrected reduction in HbA1c / Reduction in FPG: Phase III
# [7] = eGFR 15 mL/min/1.73 m^2 vs reference patient with eGFR 100 mL/min/1.73 m^2
smiles,measurement,setting,value
OC[C@H]1O[C@@H](c2ccc(Cl)c(Cc3ccc(O[C@H]4CCOC4)cc3)c2)[C@H](O)[C@@H](O)[C@@H]1O [empagliflozin],Target of the maximal response for FPG and HbA1c obtained,[1]; once daily dose of approximately 10 mg,80%
same,Target of the maximal response for FPG and HbA1c obtained,[1]; once daily dose of approximately 25 mg,90%
same,Efficacy (effect on FPG) maintained in renal impairment,[1]; eGFR as low as 30 mL/min/1.73 m^2,nearly half the maximal effect
same,Once daily dose whose median exposure corresponds to AUC50,[1]; once daily dose,around 3 mg
same,"Median change from baseline in glycated hemoglobin, Observed","[2]; 10 mg, eGFR 30–60 mL/min/1.73 m^2 (study 10), five patients","−0.90 (−1.81, 0.12)^a"
same,"Median change from baseline in glycated hemoglobin, Observed","[2]; 10 mg, eGFR 45–60 mL/min/1.73 m^2 (study 10), five patients","−0.90 (−1.81, 0.12)^a"
same,"Median change from baseline in glycated hemoglobin, Observed","[2]; 10 mg, eGFR 60–90 mL/min/1.73 m^2 (study 10)","−0.40 (−1.70, 0.76)"
same,"Median change from baseline in glycated hemoglobin, Observed","[2]; 10 mg, elderly (75–85 years)","−0.65 (−2.44, 0.40)"
same,"Median change from baseline in glycated hemoglobin, Observed","[2]; 25 mg, eGFR 30–45 mL/min/1.73 m^2 (study 10)","−0.30 (−1.83, 1.43)"
same,"Median change from baseline in glycated hemoglobin, Observed","[2]; 25 mg, eGFR 30–60 mL/min/1.73 m^2 (study 10)","−0.40 (−2.00, 1.25)"
same,"Median change from baseline in glycated hemoglobin, Observed","[2]; 25 mg, eGFR 45–60 mL/min/1.73 m^2 (study 10)","−0.40 (−1.97, 0.88)"
same,"Median change from baseline in glycated hemoglobin, Observed","[2]; 25 mg, eGFR 60–90 mL/min/1.73 m^2 (study 10)","−0.70 (−1.64, 0.90)"
same,"Median change from baseline in glycated hemoglobin, Observed","[2]; 25 mg, elderly (75–85 years)","−0.50 (−2.03, 0.60)"
same,Increase in exposure for patients with renal impairment,[3],less than twofold
same,OR for UTI,[4],"0.941 (0.687, 1.29)"
same,OR for genital infection,[4],"5.08 (2.77, 9.34)"
same,OR for hypoglycemia,[4],"1.11 (0.811, 1.52)"
same,OR for volume depletion,[4],"1.44 (0.517, 4.01)"
same,Increase in typical AUCss,[5]; [7],88.1%
same,Reduction in CL/F,[5]; [7],46.8%
same,Increase in typical AUCss,[5]; eGFR 30 mL/min/1.73 m^2 vs reference patient with eGFR 100 mL/min/1.73 m^2,49.2%
same,Increase in typical AUCss,[5]; eGFR 60 mL/min/1.73 m^2 vs reference patient with eGFR 100 mL/min/1.73 m^2,18.5%
same,Increase in mean AUCss,[5]; eGFR ≥60 mL/min/1.73 m^2 vs reference eGFR 100 mL/min/1.73 m^2,≤ 20%
same,Vd/F,"[5]; human, plasma, oral",3.14 L
same,Increase in exposure (AUCss) in renal impairment,[5]; patients with (severe) renal impairment,less than twofold increase in exposure; also recorded: increased less than twofold; also recorded: increase in exposure less than twofold
same,first-order ka,[5]; typical value given the reference covariates,0.196 L/h
same,Placebo-corrected reduction in HbA1c,"[6]; add-on therapy, 10 mg",−0.4% to −0.7%
same,Reduction in FPG,"[6]; add-on therapy, 10 mg",−0.9 to −1.5 mM
same,Placebo-corrected reduction in HbA1c,"[6]; add-on therapy, 25 mg",−0.5% to −0.7%
same,Reduction in FPG,"[6]; add-on therapy, 25 mg",−1.2 to −1.8 mM
same,Placebo-corrected reduction in HbA1c,"[6]; monotherapy, 10 mg",−0.7%
same,Reduction in FPG,"[6]; monotherapy, 10 mg",-1.7 mM
same,Placebo-corrected reduction in HbA1c,"[6]; monotherapy, 25 mg",−0.9%
same,Reduction in FPG,"[6]; monotherapy, 25 mg",-2.0 mM
same,Effect on HbA1c as add-on to existing antidiabetic therapy,[6]; patients with T2DM and stage 2 or 3 CKD,significant reductions in HbA1c
same,Effect on HbA1c,[6]; patients with severe renal impairment (stage 4 CKD),no reduction in HbA1c was observed
